Laboratory results taken from ChEMBL document CHEMBL1134780, “Indolequinone antitumor agents: correlation between quinone structure and rate of metabolism by recombinant human NAD(P)H:quinone oxidoreductase. Part 2” (J Med Chem, 2001).

Assays:
[1] = target: NAD(P)H dehydrogenase [quinone] 1 (Homo sapiens) (UniProt P15559); experiment: NADH oxidation is used as a measure metabolism since 1 mol of NADH is oxidized for each mole of compound that is reduced; assay type: functional
BE-WT = experiment: Cytotoxicity against BE human colon carcinoma cell lines BE-WT(No NQO1 activity); assay type: functional, cell-based
In short: (§1)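 MTT assay in BE colon carcinoma cells, wild-type (BE-WT) or stably transfected with human NQO1 cDNA (BE-NQ). Cells grown in MEM/10% FBS at 37 °C, 5% CO2, plated at (1–2) × 10^4 cells/mL and attached 16 h. Drug exposure 2 h, then drug-free medium for 5–7 days. MTT for 4 h, formazan dissolved in DMSO, A550. IC50 taken from % control versus concentration plots.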

[2] = target: NAD(P)H dehydrogenase [quinone] 1 (Homo sapiens) (UniProt P15559); experiment: Ability to inactivate Recombinant human NQO1; assay type: functional; set-up: concentration or dose not given beside the values
In short: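 Recombinant hNQO1 (1–2 µg) preincubated 30 min at 22 °C with 10 µM indolequinone, with or without 100 µM NADH, in 25 mM Tris-HCl pH 7.4 + 2 mg/mL Tween-20. Reaction stopped with cold Tris-HCl/250 mM sucrose. Residual activity measured as reduction of 40 µM DPIP with 200 µM NADH (0.7 mg/mL BSA) at 600 nm for 30 s. Reported as % remaining, +NADH versus −NADH.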

BE-NQ = experiment: Cytotoxicity against BE human colon carcinoma cell lines BE-NQ( high NQO1 activity); assay type: functional, cell-based; in short: as §1

Sequence of NAD(P)H dehydrogenase [quinone] 1 (Homo sapiens) (P15559 whole entry): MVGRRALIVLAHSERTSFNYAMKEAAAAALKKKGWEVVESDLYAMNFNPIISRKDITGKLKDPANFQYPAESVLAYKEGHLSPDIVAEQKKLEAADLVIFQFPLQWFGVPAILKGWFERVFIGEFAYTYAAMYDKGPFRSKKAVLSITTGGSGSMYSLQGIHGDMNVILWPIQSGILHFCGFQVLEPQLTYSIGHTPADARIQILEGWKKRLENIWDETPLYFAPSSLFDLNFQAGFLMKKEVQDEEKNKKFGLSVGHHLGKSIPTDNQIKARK

Row | Metabolism [1] | Enzyme activity [2] | SMILES | IC50 (BE-WT) | IC50 (BE-NQ)
1 | 18.6 µM/min/mg |  | CCCn1c(C)c(C(=O)OCC)c2c1C(=O)C(C)=C(OC)C2=O |  | 
2 | 3.8 µM/min/mg |  | COC1=C(C)C(=O)c2c(c(CO)c(C)n2C)C1=O |  | 
3 | 0.28 µM/min/mg |  | COC1=CC(=O)c2c(c(COc3ccccc3)c(C)n2C)C1=O |  | 
4 | 0.23 µM/min/mg |  | CCOC(=O)c1c2c(n(C)c1-c1ccc3ccccc3c1)C(=O)C=C(OC)C2=O | 49 µM | > 50 µM
5 | 3 µM/min/mg |  | COC1=C(C)C(=O)c2c(c(CO)c(C)n2-c2ccccc2)C1=O |  | 
6 | 13.7 µM/min/mg |  | COC(=O)c1c2c(n(C)c1C)C(=O)C(C)=C(OC)C2=O |  | 
7 | 1.7 µM/min/mg |  | CCCn1c(C)c(CO)c2c1C(=O)C(C)=C(OC)C2=O |  | 
8 | 7.9 µM/min/mg |  | CCOC(=O)c1c2c(n(-c3ccccc3)c1C)C(=O)C(C)=C(OC)C2=O |  | 
9 | 16.4 µM/min/mg |  | CCOC(=O)c1c2c(n(-c3ccccc3)c1C)C(=O)C=C(OC)C2=O |  | 
10 | 36.6 µM/min/mg |  | CCOC(=O)c1c2c(n(C3CC3)c1C)C(=O)C=C(OC)C2=O |  | 
11 | 9.3 µM/min/mg |  | CCc1c(C(=O)OC)c2c(n1Cc1ccccc1)C(=O)C=C(OC)C2=O |  | 
12 | 77.6 µM/min/mg |  | CCCn1c(C)c(C(=O)OCC)c2c1C(=O)C=C(OC)C2=O |  | 
13 | 6 µM/min/mg |  | COC1=CC(=O)c2c(c(CO)c(C)n2-c2ccccc2)C1=O |  | 
14 | 39.4 µM/min/mg |  | CCOC(=O)c1c2c(n(CCN3CCOCC3)c1C)C(=O)C(C)=C(OC)C2=O |  | 
15 | 3.9 µM/min/mg |  | CCOC(=O)c1c2c(n(-c3ccc(F)cc3)c1C)C(=O)C=C(OC)C2=O |  | 

More lines, now with the values behind:

Row | SMILES | Metabolism [1] | Enzyme activity [2] | IC50 (BE-WT) | IC50 (BE-NQ)
16 | CCCn1c(C)c(CO)c2c1C(=O)C=C(OC)C2=O | 1.3 µM/min/mg |  |  | 
17 | COC1=CC(=O)c2c(c(COc3cc([N+](=O)[O-])ccc3OC)c(C)n2C)C1=O | 0.05 µM/min/mg | 13% | 34.4 µM | 6.5 µM
18 | COC1=CC(=O)c2c(c(COc3ccc([N+](=O)[O-])cc3OC)c(C)n2C)C1=O | 0.05 µM/min/mg |  | 1.5 µM | 0.51 µM
19 | COC1=CC(=O)c2c(c(COc3ccc(NC(C)=O)cc3)c(C)n2C)C1=O | 0.38 µM/min/mg |  | 10.3 µM | 6.6 µM
20 | CN1CCN(C2=CC(=O)c3c(c(CO)c(-c4ccccc4)n3C)C2=O)CC1 | 0.15 µM/min/mg |  |  | 
21 | COC1=C(C)C(=O)c2c(c(CO)c(C)n2CCN2CCOCC2)C1=O | 7.6 µM/min/mg |  |  | 
22 | COC1=CC(=O)c2c(c(CO)c(-c3ccc4ccccc4c3)n2C)C1=O | 4 µM/min/mg |  | > 50 µM | > 50 µM
23 | COC1=CC(=O)c2c(c(C(C)O)c(C)n2C)C1=O (centres undefined) | 10.4 µM/min/mg |  |  | 
24 | COC1=CC(=O)c2c(c(CO)c(C)n2-c2ccc(F)cc2)C1=O | 9.2 µM/min/mg |  |  | 
25 | COC1=CC(=O)c2c(c(CO)c(C)n2C2CC2)C1=O | 14 µM/min/mg |  |  | 
26 | COC1=CC(=O)c2c(c(COC(=O)Cc3ccc(-c4ccccc4)cc3)c(C)n2C)C1=O | 0.09 µM/min/mg | 0% | 5.5 µM | 5.1 µM
27 | Cc1c(C(C)O)c2c(n1C)C(=O)C=C(N1CCOCC1)C2=O (centres undefined) | 0.27 µM/min/mg |  |  | 
28 | CCOC(=S)SCc1c2c(n(C)c1C)C(=O)C=C(OC)C2=O | 1.1 µM/min/mg |  | > 50 µM | > 50 µM
29 | COC1=CC(=O)c2c(c(COC(C)=O)c(C)n2C)C1=O |  | 0% |  | 
30 | COC1=CC(=O)c2c(c(CO)cn2C)C1=O | 13.6 µM/min/mg | 96% | > 50 µM | > 50 µM
31 | COC1=CC(=O)c2[nH]c(C)c(C(C)=O)c2C1=O | 29.8 µM/min/mg |  |  | 
32 | CCOC(=O)CNC(=O)OCc1c2c(n(C)c1C)C(=O)C=C(OC)C2=O | 0.11 µM/min/mg | 19% | 3.8 µM | 3.2 µM
33 | COC1=CC(=O)c2[nH]c(C)c(C(C)O)c2C1=O (centres undefined) | 27.7 µM/min/mg |  |  | 
34 | CCc1c(CO)c2c(n1Cc1ccccc1)C(=O)C=C(OC)C2=O | 0.9 µM/min/mg |  |  | 
35 | COC1=CC(=O)c2c(c(COc3ccc([N+](=O)[O-])cc3F)c(C)n2C)C1=O | 0.05 µM/min/mg | 0% | 1.5 µM | 1.2 µM
36 | COC1=CC(=O)c2c(c(COc3ccc([N+](=O)[O-])cc3)cn2C)C1=O | 0.29 µM/min/mg | 52% | 1.05 µM | 0.44 µM
